Test results: ChEMBL document CHEMBL4028809, “Dual-tail approach to discovery of novel carbonic anhydrase IX inhibitors by simultaneously matching the hydrophobic and hydrophilic halves of the active site” (Eur J Med Chem, 2017)
The source made the active and inactive calls. The calls are words filed in the database; no cut-off is given here.

Legend:
Carbonic anhydrase 9 = Carbonic anhydrase 9 (Homo sapiens, UniProt Q16790); experiment: Inhibition of recombinant human carbonic anhydrase 9 using 4-nitrophenylacetate as substrate pretreated for 15 mins prior to test by spectrophotometric method
HT-29 [1] = experiment: Cytotoxicity against human HT-29 cells assessed as cell viability at 100 uM after 72 hrs under normoxic condition by MTT assay relative to control; type: functional; conditions: for viability at 100 µM: HT-29, 72 h, read-out: Activity
Summary of the method: (§1)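 HT-29 or MDA-MB-231 cells seeded at 5 × 10^4 per well and stabilized 24 h at 37 °C, then exposed to a single 0.1 mM dose for 72 h, in hypoxia (0.5% O2, 5% CO2, balance N2, modular chamber) or normoxia (20% O2, 5% CO2). MTT at 5 mg/mL added for 4 h; formazan dissolved in DMSO; absorbance read at 540 nm.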

MDA-MB-231 [2] = experiment: Cytotoxicity against human MDA-MB-231 cells assessed as cell viability at 100 uM after 72 hrs under normoxic condition by MTT assay; type: functional; conditions: for viability at 100 µM: MDA-MB-231, 72 h, read-out: Activity; summary of the method: as §1
MDA-MB-231 [3] = experiment: Cytotoxicity against human MDA-MB-231 cells assessed as cell viability at 100 uM after 72 hrs under hypoxic condition by MTT assay; type: functional; conditions: for viability at 100 µM: MDA-MB-231, 72 h, read-out: Activity; summary of the method: as §1
HT-29 [4] = experiment: Cytotoxicity against human HT-29 cells assessed as cell viability at 100 uM after 72 hrs under hypoxic condition condition by MTT assay relative to control; type: functional; conditions: for viability at 100 µM: HT-29, 72 h, read-out: Activity; summary of the method: as §1
Carbonic anhydrase 2 = Carbonic anhydrase 2 (Homo sapiens, UniProt P00918); experiment: Inhibition of recombinant human carbonic anhydrase 2 using 4-nitrophenylacetate as substrate pretreated for 15 mins prior to test by spectrophotometric method

Row | Compound | IC50 (Carbonic anhydrase 9) [nM] | viability at 100 µM (HT-29 [1]) [%] | viability at 100 µM (MDA-MB-231 [2]) [%] | viability at 100 µM (MDA-MB-231 [3]) [%] | viability at 100 µM (HT-29 [4]) [%] | Activity (HT-29 [1]) | Activity (MDA-MB-231 [2]) | Activity (MDA-MB-231 [3]) | Activity (HT-29 [4]) | IC50 (Carbonic anhydrase 2) [nM]
1 | COc1ccc(/C=C/C(=O)N[C@H]2[C@H](OC)O[C@H](CO)[C@@H](O)[C@@H]2O)cc1 | 20000 |  |  |  |  |  |  |  |  | 
2 | COc1ccccc1/C=C/C(=O)N[C@@H]1[C@@H](O)[C@H](O)[C@@H](CO)O[C@H]1NC(=S)Nc1ccc(S(N)(=O)=O)cc1 | 60 | 73 to 79 | 89 to 99 | 69.5 to 79.9 | 63 to 77 |  |  |  |  | 
3 | COc1cc(OC)c(OC)cc1/C=C/C(=O)N[C@@H]1[C@@H](O)[C@H](O)[C@@H](CO)O[C@H]1NC(=S)Nc1ccc(S(N)(=O)=O)cc1 | 37 | 73 to 79 | 89 to 99 | 69.5 to 79.9 | 63 to 77 |  |  |  |  | 
4 | COc1cccc(/C=C/C(=O)N[C@@H]2[C@@H](O)[C@H](O)[C@@H](CO)O[C@H]2NC(=S)Nc2ccc(S(N)(=O)=O)cc2)c1 | 95 | 73 to 79 | 89 to 99 | 69.5 to 79.9 | 63 to 77 |  |  |  |  | 
5 | CC(=O)Nc1nnc(S(N)(=O)=O)s1 |  |  |  |  |  | inactive | inactive | inactive | inactive | 
6 | N[C@@H]1[C@@H](O)[C@H](O)[C@@H](CO)O[C@H]1NC(=S)Nc1ccc(S(N)(=O)=O)cc1 | 667 |  |  |  |  |  |  |  |  | 203
7 | COc1ccc(/C=C/C(=O)N[C@@H]2[C@@H](O)[C@H](O)[C@@H](CO)O[C@H]2NC(=S)Nc2ccc(S(N)(=O)=O)cc2)cc1 | 152 | 73 to 79 | 89 to 99 | 69.5 to 79.9 | 63 to 77 |  |  |  |  | 
8 | COc1ccc(/C=C/C(=O)N[C@@H]2[C@@H](O)[C@H](O)[C@@H](CO)O[C@H]2NC(=S)Nc2ccc(S(N)(=O)=O)cc2)c(OC)c1 | 7 |  |  |  |  | inactive | inactive | inactive | inactive | 
9 | COc1cc(/C=C/C(=O)N[C@@H]2[C@@H](O)[C@H](O)[C@@H](CO)O[C@H]2NC(=S)Nc2ccc(S(N)(=O)=O)cc2)cc(OC)c1OC | 46 | 73 to 79 | 89 to 99 | 69.5 to 79.9 | 63 to 77 |  |  |  |  | 
10 | COc1cccc(/C=C/C(=O)N[C@@H]2[C@@H](O)[C@H](O)[C@@H](CO)O[C@H]2NC(=S)Nc2ccc(S(N)(=O)=O)cc2)c1OC | 33 | 73 to 79 | 89 to 99 | 69.5 to 79.9 | 63 to 77 |  |  |  |  | 
11 | COc1ccc(/C=C/C(=O)O)cc1 [4-METHOXYCINNAMIC ACID] | 850000 |  |  |  |  |  |  |  |  | 760000
